Test system: HeLa
Experiment: Antiproliferative activity against human HeLa cells assessed as inhibition of cell growth incubated for 24 hrs by MTT assay
Type: functional, cell-based
In short: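 Cells kept in DMEM with 10% FBS and 1% antibiotic-antimycotic at 37 °C and 5% CO2. Seeded at 8 × 10^3 cells per 100 μL and left 24 h, then exposed 24 h to 5, 10, 20, 50 or 100 μM. MTT at 0.5 mg/mL in HBSS was added for 2–4 h at 37 °C in the dark. Formazan was dissolved in DMSO, A570 was read, and IC50 was derived.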

IC50 [µM] | SMILES
> 100 | C=C(C)[C@@H](O)[C@H](O)C[C@H](C)[C@@H]1CC[C@]2(C)C3=CC[C@H]4C(C)(C)C(=O)CC[C@]4(C)[C@H]3CC[C@@]12C
32.2 | COc1cccc2c1C(=O)c1c(O)c3c(c(O)c1C2=O)C[C@@](O)(C(=O)CO)C[C@@H]3O[C@H]1C[C@H](N)[C@H](O)[C@H](C)O1 [DOXORUBICIN]

SMILES | IC50 [µM]
C[C@@H](C[C@@H](O)[C@H](O)C(C)(C)O)[C@@H]1CC[C@]2(C)C3=CC[C@H]4C(C)(C)C(=O)CC[C@]4(C)[C@H]3CC[C@@]12C | > 100
